Source: the RNAGym collection of RNA variant scans (doi:10.1126/science.aae0568)
This sample holds only a part of the variants without activity.

B1: tRNA (parent)
chain: GUUCCGUUGGCGUAAUGGUAACGCGUCUCCCUCCUAAGGAGAAGACUGCGGGUUCGAGUCCCGUACGGAACG

Variants of: B1
Experiment: yeast fitness relative to wild type (ratio to wild type); higher = fitter; tRNA-Arg(CCU), competitive growth, 37 C, YPD
How it was run: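 Gene amplicons from the start population and from each of six end populations were read by 100-nucleotide paired-end sequencing. Those end populations came from pooled Saccharomyces cerevisiae strains carrying tRNA-Arg(CCU) gene variants at the native locus, competed in YPD at 37°C for 24 hours. Fitness relative to wild type was worked out from changes in genotype frequencies. Genotypes needed ≥ 100 starting reads, and estimates < 0.5 were set to 0.5.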

Row | Variant | yeast fitness
1 | C29G U32A C62A | 0.608
2 | C29G U32A U64A | ≤ 0.5
3 | C29G U32C A36G | 0.597
4 | C29G U32C A42C | 0.54
5 | C29G U32C A70C | 0.555
6 | C29G U32C C61G C66G | ≤ 0.5
7 | C29G U32G G38A C46U A70U | ≤ 0.5
8 | C29G U35A A36C | ≤ 0.5
9 | C29G U35A A36C C62A | ≤ 0.5
10 | C29G U35A A36C G68A | ≤ 0.5
11 | C29G U35A A42U | ≤ 0.5
12 | C29G U35A G58C | ≤ 0.5
13 | C29G U35A G58C C66U | ≤ 0.5
14 | C29G U35A U64C | ≤ 0.5
15 | C29G U35C G38C A57G | ≤ 0.5
16 | C29G U35C G56A C62G | ≤ 0.5
17 | C29G U35C U54C C61A | ≤ 0.5
18 | C29G U35C U54C U64C | ≤ 0.5
19 | C29G U35G A42G C61U | ≤ 0.5
20 | C29G U47A C66A | 0.532
21 | C29G U47A G48A | 0.553
22 | C29G U47G A57G A69U | ≤ 0.5
23 | C29G U53G | ≤ 0.5
24 | C29G U59G U64C | 0.549

Row | Variant | yeast fitness
25 | C29G U64C | 0.688
26 | C29G U64G | 0.635
27 | C29U | 0.989
28 | C29U A36G U54C | 0.542
29 | C29U A36U A57G G58A | ≤ 0.5
30 | C29U A36U C61U | ≤ 0.5
31 | C29U A37C | 0.894
32 | C29U A37G C61G A69U | ≤ 0.5
33 | C29U A37G G48C G67C | ≤ 0.5
34 | C29U A40G C60G | ≤ 0.5
35 | C29U A40U G56C | 0.552
36 | C29U A40U U53A C60A A65G | ≤ 0.5
37 | C29U A42U A43U A57C A70G | 0.577
38 | C29U A42U A43U C55G | 0.545
39 | C29U A42U A43U C55G C62G | ≤ 0.5
40 | C29U A42U A45C | 0.51
41 | C29U A43C | 0.948
42 | C29U A43C G50C C60A | 0.634
43 | C29U A43C G51A | ≤ 0.5
44 | C29U A43C G63A | 0.699
45 | C29U A43G C66U | 0.598
46 | C29U A43G G44A C46A | 0.609
47 | C29U A43G U53G G63A | ≤ 0.5
48 | C29U A43U | 1.04

Row | Variant | yeast fitness
49 | C29U A43U A69C | 0.735
50 | C29U A43U A70C | 1.01
51 | C29U A43U C46A C61G G68A | 0.567
52 | C29U A45C C60A | 0.598
53 | C29U A45C G63A | 0.578
54 | C29U A45C U53C C55U G56C C61A C66U | ≤ 0.5
55 | C29U A45C U54A C55A | ≤ 0.5
56 | C29U A45U A65C | 0.544
57 | C29U A57C | 0.611
58 | C29U A57G C60G U64C | 0.609
59 | C29U A65C A69C | ≤ 0.5
60 | C29U A65C C66G | 0.57
61 | C29U A65U | 0.754
62 | C29U A69C | 0.939
63 | C29U A70G | 0.887
64 | C29U C30A A37U A57C | ≤ 0.5
65 | C29U C30A A65U | ≤ 0.5
66 | C29U C30A U59G | ≤ 0.5
67 | C29U C30U A43U A65U | 0.588
68 | C29U C30U A65G | 0.704
69 | C29U C30U G63A | 0.514
70 | C29U C31A A40C G52A C61A | ≤ 0.5
71 | C29U C31A C46U | 0.552
72 | C29U C31A C66G G67U | ≤ 0.5

Row | Variant | yeast fitness
73 | C29U C31A G38C | ≤ 0.5
74 | C29U C31A G44A | 0.885
75 | C29U C31G G38A G51A G58C | ≤ 0.5
76 | C29U C31U | 0.846
77 | C29U C31U C66U | 0.591
78 | C29U C31U G41C | ≤ 0.5
79 | C29U C31U G41C A65G | 0.609
80 | C29U C31U U54G A65C G67A | 0.549
81 | C29U C31U U54G A65U G67A | 0.565
82 | C29U C31U U54G G68A | ≤ 0.5
83 | C29U C31U U54G G68C | ≤ 0.5
84 | C29U C33A | 0.7
85 | C29U C33A C34U C46G | ≤ 0.5
86 | C29U C33A C34U G51C U64A C66U A69C | ≤ 0.5
87 | C29U C33A G38A | ≤ 0.5
88 | C29U C33A G38A G58C A65U | ≤ 0.5
89 | C29U C33A G38C | 0.638
90 | C29U C33G | 0.689
91 | C29U C33G A69U | ≤ 0.5
92 | C29U C33G G44C U64C | ≤ 0.5
93 | C29U C33G G52A G58C | 0.596
94 | C29U C33G G52A G58C A70G | ≤ 0.5
95 | C29U C33U A40G U47A | ≤ 0.5
96 | C29U C33U A42C | 0.774

Row | Variant | yeast fitness
97 | C29U C33U G39C A57U | ≤ 0.5
98 | C29U C33U U35C U54A | ≤ 0.5
99 | C29U C34A | 0.761
100 | C29U C34A G51A | 0.664
101 | C29U C34G A43U C62U A65U A69C | ≤ 0.5
102 | C29U C34G A65G | 0.668
103 | C29U C34U G41A G67A A70U | ≤ 0.5
104 | C29U C34U G48C G52A | ≤ 0.5
105 | C29U C46A | 0.932
106 | C29U C46G G51A | 0.543
107 | C29U C46G G56A C60A C62G C66A | 0.543
108 | C29U C46U | 0.929
109 | C29U C49A G67C | ≤ 0.5
110 | C29U C49A U64C | 0.597
111 | C29U C49G C60A | ≤ 0.5
112 | C29U C49U | 0.836
113 | C29U C55G G68C | ≤ 0.5
114 | C29U C55U | 0.636
115 | C29U C55U A65G | ≤ 0.5
116 | C29U C61U | 0.706
117 | C29U C61U G63C | ≤ 0.5
118 | C29U C62A C66U | ≤ 0.5
119 | C29U C62G G68A | ≤ 0.5
120 | C29U C62U A70C | 0.604

Row | Variant | yeast fitness
121 | C29U C66A | 0.591
122 | C29U C66U | 0.796
123 | C29U G38A | 0.733
124 | C29U G38A G48C C62G | 0.525
125 | C29U G38C | 0.545
126 | C29U G38C A43U C55U | 0.516
127 | C29U G38C A45G G51C | ≤ 0.5
128 | C29U G38C A45U U59C | 0.592
129 | C29U G38C C46A | ≤ 0.5
130 | C29U G38C C55U G67C | ≤ 0.5
131 | C29U G38C G39A A65G C66A G67A | ≤ 0.5
132 | C29U G38C U64C | ≤ 0.5
133 | C29U G41A A42C G50C A70G | ≤ 0.5
134 | C29U G41A A45C G67U | ≤ 0.5
135 | C29U G41C | 0.776
136 | C29U G41C G56A C60G C62G | ≤ 0.5
137 | C29U G44C | 0.825
138 | C29U G44C A57U | 0.635
139 | C29U G44C C60A | ≤ 0.5
140 | C29U G48A G56C C61U | ≤ 0.5
141 | C29U G48C A65U | ≤ 0.5
142 | C29U G51A | 0.883
143 | C29U G51C G67A | ≤ 0.5
144 | C29U G52C | 0.579

Row | Variant | yeast fitness
145 | C29U G58A A69U | 0.754
146 | C29U G58C A65G | 0.61
147 | C29U G58C G68A | ≤ 0.5
148 | C29U G63A A70U | 0.6
149 | C29U G63C | 0.728
150 | C29U G67A | 0.771
151 | C29U G67C | 0.848
152 | C29U G67U A69U | ≤ 0.5
153 | C29U G68A | 0.937
154 | C29U G68A A69C | ≤ 0.5
155 | C29U G68U | 0.803
156 | C29U U32A A69U | 0.6
157 | C29U U32C | 0.981
158 | C29U U32C G51C | ≤ 0.5
159 | C29U U32C U35G A70U | ≤ 0.5
160 | C29U U32G A43U G44C C61U | 0.509
161 | C29U U32G A43U G44C U53C | ≤ 0.5
162 | C29U U35A C61G | ≤ 0.5
163 | C29U U35A G38C A45U U59C | ≤ 0.5
164 | C29U U35C | 0.95
165 | C29U U35C A42U C61U C66A | ≤ 0.5
166 | C29U U35C C62U A70U | ≤ 0.5
167 | C29U U35C G44C C49U A57U G63A | ≤ 0.5
